Source: PubChem (NMMLSC)
Hits are enriched below; roughly 2.5% of the tested compounds scored in any of these assays.
MEKK2wt PB1 HTS – raises or lowers MEK5 binding to wildtype human MEKK2 PB1 domain | bead flow cytometry, Alexa488-MEK5 binding to MEKK2 WT; actives lie on both sides | binding response (% of control), % at 10 µM | 290,000 tested, 1.1% active; in the data active means binding response below about 67% or above about 130%
MEKK3 PB1 HTS – MEKK3-MEK5 PB1 interaction, increase or decrease | Q99759 | bead-based flow cytometry, Alexa488-MEK5 binding to MEKK3; actives lie on both sides; 0 = blocked by unlabeled MEK5, 100 = vehicle | binding response (% of control), % at 10 µM | 290,000 tested, 1.4% active;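 active means binding response more than 3 SD above or below the average of its plate-row segment, actives on both sides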;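 further: Alexa488 bead fluorescence after subtracting the streptavidin-only scavenger bead signal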
ABCB1 block – blocks JC-1 efflux by human ABCB1 transporter; 190,000 tested, 0.067% active; CCRF-Adr cells, flow cytometry; inhibition, % at 6.6 µM; in the data active means inhibition above about 40%;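 further: 0% = vehicle and 100% = reference inhibitor; higher value means more JC-1 retained so stronger ABCB1 efflux block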
Efflux pump inh – blocks antifungal efflux pumps in multiplex yeast assay; S. cerevisiae Candida pump triplex, Nile Red efflux; AID 485275; inhibition, % at 10 µM; 330,000 tested, 0.44% active;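 active means plate passing quality check with inhibition over a set limit, or well fluorescence over plate mean plus 4 SD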;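 further: Nile Red retained in pooled yeast measured as flow cytometry median fluorescence; 0% = buffer negative control and 100% = Enniatin B positive control; higher means more Nile Red kept so more efflux inhibition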
ABCG2 block – blocks JC-1 efflux by human ABCG2 transporter; IgMXP3 cells, flow cytometry; inhibition, % at 6.6 µM; 190,000 tested, 0.1% active;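 active means inhibition above 80%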;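 further: 0% = DMSO and 100% = nicardipine control wells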
Target sequence (Q9UNQ0 whole entry, looked up): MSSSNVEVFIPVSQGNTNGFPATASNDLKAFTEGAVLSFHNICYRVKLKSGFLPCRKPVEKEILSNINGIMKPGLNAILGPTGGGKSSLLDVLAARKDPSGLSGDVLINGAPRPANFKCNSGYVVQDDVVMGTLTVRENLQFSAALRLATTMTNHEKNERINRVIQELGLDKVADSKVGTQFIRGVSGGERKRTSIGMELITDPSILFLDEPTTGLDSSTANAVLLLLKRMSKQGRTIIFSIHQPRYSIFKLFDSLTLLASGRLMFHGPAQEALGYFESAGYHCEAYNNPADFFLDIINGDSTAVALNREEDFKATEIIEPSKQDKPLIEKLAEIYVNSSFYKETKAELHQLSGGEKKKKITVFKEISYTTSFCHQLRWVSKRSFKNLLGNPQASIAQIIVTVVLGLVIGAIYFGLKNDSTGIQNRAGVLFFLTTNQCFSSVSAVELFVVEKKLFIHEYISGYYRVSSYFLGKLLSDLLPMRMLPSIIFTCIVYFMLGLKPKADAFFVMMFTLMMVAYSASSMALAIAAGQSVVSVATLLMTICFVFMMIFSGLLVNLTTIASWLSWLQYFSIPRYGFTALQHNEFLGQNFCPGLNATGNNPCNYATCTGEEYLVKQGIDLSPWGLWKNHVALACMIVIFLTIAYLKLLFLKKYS
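Times: 10 min at 25 °C | Test system: Two drug-resistant human cell lines, ABCG2 and ABCB1 | Quantity: 3 million cells/mL final, two lines in 1:1 ratio | Signal: Flow cytometry, 530 nm JC-1 signal | Dosing: Compound at 6.6 µM | Controls: Nicardipine and DMSO wells | Reagent: JC-1 as fluorescent efflux pump substrate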
MEKK2 mut-MEK5 – signal of MEK5 binding to mutant human MEKK2 PB1 domain. bead flow cytometry, Alexa488-MEK5 binding to MEKK2 mutant. 290,000 tested, 0.35% active. percent response, % at 10 µM. AID 1530; in the data active means percent response above about 24%, passing the limit was not always enough
MEKK2wt confirm – raises or lowers MEK5 binding to wildtype human MEKK2, retest. bead flow cytometry, Alexa488-MEK5 binding to MEKK2 WT; actives lie on both sides. binding response (% of control), % at 10 µM. 5,900 tested, 2.4% active. shares compounds with MEKK3 PB1 HTS. AID 1892; in the data active means binding response below about 16% or above about 210%; inactive means in between
MEKK2mut confirm – signal of MEK5 binding to mutant human MEKK2, retest; 5,900 tested, 2% active; bead flow cytometry, Alexa488-MEK5 binding to MEKK2 mutant; AID 1893; percent response, % at 10 µM; shares compounds with MEKK3 PB1 HTS; in the data active means percent response mostly above about 71%, no sharp cut-off; inactive means mostly below about 38%;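 further: higher means compound restores mutant binding toward wildtype level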
MEKK3-MEK5 inh – confirmation of inhibitors of MEK5 binding to human MEKK3; shares compounds with MEKK3 PB1 HTS; bead flow cytometry, Alexa488-MEK5 binding to MEKK3; active compounds read low; binding response (% of control), % at 10 µM; 5,900 tested, 1.8% active;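 active means binding response below 72% of control, or above a set upper limit, though filed actives all read lower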;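 further: 100% = DMSO only wells and 0% = binding blocked by excess unlabeled MEK5; lower values mean stronger disruption of MEK5 binding to MEKK3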
Numbers without * were called inactive; x = no result given; [ ] = another dose, or the depositor's remark.

SMILES	MEKK2wt PB1 HTS	MEKK3 PB1 HTS	ABCB1 block	Efflux pump inh	ABCG2 block	MEKK2 mut-MEK5	MEKK2wt confirm	MEKK2mut confirm	MEKK3-MEK5 inh
CC(=O)N1CCN(S(=O)(=O)c2cccc(C(=O)NCCC3=CCCCC3)c2)CC1	x	x	x	0	x	x	x	x	x
CCNC(=S)N/N=C/c1cccs1	107	106	0	0	0	10	x	x	x
Cn1cnc(S(=O)(=O)NC2CCN(Cc3c(F)cccc3Cl)CC2)c1	108	102	x	0	x	9	x	x	x
Cc1cc(C)cc(NC(=O)C2(c3cccs3)CCOCC2)c1	114	136*	1	0	1	1	95	-7	96
Cc1cc(/C=c2\sc3nc4ccccc4n3c2=O)c(C)n1-c1ccc(C(=O)O)cc1	102	101	1	x	2	-2	x	x	x
CC1(C)CC(NC(=S)Nc2ccc(S(N)(=O)=O)cc2)CC(C)(C)N1	121	134*	0	0	1	1	110	6	101
CCCC(C)NC(=O)Cc1ccc(Br)cc1 (stereo not drawn)	108	140*	0	0	7	0	102	2	99
Cc1c(CN2CCC(CO)(Cc3cccc(C(F)(F)F)c3)CC2)c2ccccc2n1C	165*	108	7	0	3	44	137	11	99
Cc1ccc(/C=C(\C#N)C(=O)Nc2c(C)cccc2C)s1	99	105	2	0	3	3	x	x	x
C/C(Cn1nnc2ccccc21)=N\OC(=O)c1ccccc1C	104	138*	2	0	8	1	106	6	106
O=C(COC(=O)CSc1nnc(-c2ccc(Cl)cc2)o1)NCc1ccc2c(c1)OCO2	85	81*[inhibitor]	1	0	8	-12	102	-2	102
CC(=O)Nc1ccc(-c2cc(C(=O)O)c3ccccc3n2)cc1	61*[inhibitor]	58*[inhibitor]	x	0	x	-40	106	-1	103
Cc1cccc(C)c1OCC(=O)NCC1COc2ccccc2O1 (stereo not drawn)	x	x	x	0	x	x	x	x	x
CC1CC(C)CN(C(=O)CSc2nnc(-c3ccco3)o2)C1 (stereo not drawn)	100	98	x	0	x	6	x	x	x
Cc1c(Cl)cnc(NC(=O)COC(=O)Cc2coc3ccc4ccccc4c23)c1Cl	102	131*	0	0	1	0	80	-14	84
COc1cc(/C=C/C(=O)OCC(=O)Nc2cc(C(F)(F)F)ccc2N2CCOCC2)ccc1O	104	152*	1	0	17	0	105	-1	104
Cc1cccc(C)c1Nc1nnc(SCC(=O)c2ccc(Br)s2)s1	118	109	0	0	4	6	x	x	x
COC(=O)/C=C1\C(=O)N(c2nc3ccccc3s2)C(=S)N1c1ccc(F)cc1	0.0*[inhibitor]	1.0*[inhibitor]	0	0	1	-41	99	0	99
CC(=O)Nc1sc(/C(C#N)=C/c2ccc(Cl)c(Cl)c2)nc1-c1ccc(C)cc1	25*	118	20	x	32	104*	87	-13	99
Cc1csc2nc(SCC(=O)N3CCN(c4ccccc4)CC3)[nH]c(=O)c12	102	102	x	0	x	4	x	x	x
C=CCc1cccc2cc(C(=O)Nc3ccc(F)cc3)c(=O)oc12	108	107	0	0	6	3	x	x	x
